# STAT1 inh-1: inhibitors of IFN-gamma induced STAT1 signaling; AID 920; inhibition, % at 5.5 µM; NIH 3T3 STAT1-luciferase reporter, luminescence; 0.35% of 200,000 active;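 active = inhibition above a set limit, the mean inhibition across all tested compounds plus 3 SD, cut at about 34% in these data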
# NF-kB expr up: compounds increasing NF-kB expression in human neuronal cells | NF-kB reporter expression; active compounds read high | fold change at 12.5 µM | 1.6% of 190,000 active | AID 1239; in the data active = fold change above about 3.3
# STAT3 act: STAT3 signaling activation; activation (% of control), % at 5.6 µM; 0.91% of 190,000 active; AID 871; U3A cells, IL-6 STAT3-luciferase reporter, luminescence; 100% = signal with IL-6 EC80 alone;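 active = activation above the screen-wide mean of compound activation plus 3 SD, cut at about 130% in these data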
#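 Detection: reporter luminescence signal / Assay system: STAT1-lacking human U3A cells, STAT3 luciferase reporter / Incubation: compound pre-incubation 1 h before IL-6, then 6 h stimulation at 37 °C / Control set: IL-6-only high control / Read-out: % activation relative to IL-6 control / Probe or stimulus: Interleukin-6, 33 ng/mL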
# STAT1 act: STAT1 signaling activation. NIH 3T3 STAT1-luciferase reporter, IFN-gamma, luminescence; 100% = IFN-gamma alone, no compound. activation (% of control), % at 5.5 µM. 2.6% of 200,000 active. AID 932;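 active = activation above the screen-wide mean activation plus 3 SD, cut at about 130% in these data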
# STAT3 blocker: reduces IL-6 driven STAT3 reporter signal | U3A cells, IL-6 STAT3-luciferase reporter, luminescence; host cell line lacks STAT1 | inhibition, % at 5.5 µM | 0.89% of 190,000 active | AID 862;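 active = inhibition above the mean inhibition across all screened compounds plus 3 SD, cut at about 44% in these data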
# APP 5'UTR act: APP 5'UTR luciferase reporter activation; SH-SY5Y APP 5'UTR luciferase reporter, luminescence; zero percent = DMSO vehicle wells; 1% of 190,000 active; activation, % at 2 µM;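 active = activation above a set limit, based on mean plus 3 SD of controls, cut at about 140% in these data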
# STAT1 inh-2: STAT1 inhibition, confirmation assay | shares compounds with STAT1 inh-1 | inhibition, % at 5.5 µM | NIH 3T3 STAT1-luciferase reporter, IFN-gamma, luminescence | 55% of 200 active;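 active = triplicate mean inhibition exceeding the hit cutoff computed for the primary STAT1 screen, cut at about 35% in these data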
# NFkB inh STAT1ct: counter-screen for STAT1 inhibitors: NF-kappaB inhibition | inhibition, % at 5.7 µM | shares compounds with STAT1 inh-1 | HEK293T NF-kB luciferase reporter, TNF-alpha induced, luminescence | 30% of 200 active;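 active = inhibition above the mean of solvent-only control wells plus 3 SD of those wells, cut at about 15% in these data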
# STAT3 inh STAT1c: inhibits STAT3, counter-screen to STAT1 inhibitors. shares compounds with STAT1 inh-1. U3A cells, IL-6 STAT3 luciferase reporter, luminescence; cells lacking STAT1. 20% of 200 active. inhibition, % at 5.7 µM;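 active = inhibition above the mean of solvent-only control wells plus 3 SD, set per campaign, cut at about 25% in these data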
# STAT1 act conf: confirmation of STAT1 signaling activators; shares compounds with STAT1 act; NIH 3T3 STAT1-luciferase reporter, IFN-gamma potentiation, luminescence; 100% = IFN-gamma EC80 alone, no compound; activation (% of control), % at 5.7 µM; 97% of 1,200 active; AID 1262;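 active = activation above a set limit carried over from the earlier primary STAT1 screen, cut at about 140% in these data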
# NFkB act: NF-kappaB activation in STAT1 activator counter-screen | shares compounds with STAT1 act | HEK293T NF-kB luciferase reporter, TNF-alpha stimulated, luminescence; 100% = TNF-alpha with vehicle only | activation (% of control), % at 5.7 µM | 43% of 1,200 active | AID 1306;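 active = activation above the mean of solvent-only control wells plus 3 SD, set per campaign, cut at about 130% in these data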;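 note: TNF-alpha given at a submaximal dose yielding about 80% of full reporter signal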
# STAT3 act STAT1c: human STAT3 activation in STAT1 activator counter-screen; U3A cells STAT3-luciferase reporter, IL-6, luminescence; cells lack STAT1; 100 = IL-6 alone, no compound effect; AID 1316; activation (% of control), % at 5.7 µM; 46% of 1,200 active; shares compounds with STAT1 act;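 active = activation above the solvent-only control well mean plus 3 SD, set per plate batch, cut at about 110% in these data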;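 note: higher means more STAT3 reporter activation so hits are non-selective activators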
# Numbers stand for hits; i = inactive; nt = no result given. This is a sample that favours compounds with a hit; in the whole collection about 5.1% have one here.
SMILES,STAT1 inh-1,NF-kB expr up,STAT3 act,STAT1 act,STAT3 blocker,APP 5'UTR act,STAT1 act conf,NFkB act,STAT3 act STAT1c,others
C[C@H]1C[C@@H](C)C(=O)[C@@H]([C@H](O)CC2CC(=O)NC(=O)C2)C1,84,i,nt,i,nt,i,nt,nt,nt,STAT1 inh-2=41;NFkB inh STAT1ct=76;STAT3 inh STAT1c=91
O=C(Cn1cnc2ccccc2c1=O)NCC(=O)N1CCC2(CC1)OCCO2,i,i,i,i,i,i,nt,nt,nt,
COc1ccc(CCn2c(O)c(C=NCc3ccc4c(c3)OCO4)c(=O)[nH]c2=O)cc1OC,i,i,i,143,i,i,nt,nt,nt,
CC(=O)Nc1ccc(OC(=O)c2ccccc2N)cc1,i,i,i,i,i,i,nt,nt,nt,
N#CSCC(=O)N1c2ccccc2CCc2ccccc21,i,i,i,i,i,i,nt,nt,nt,
CC(=O)Nc1ccccc1C(=O)OCC(=O)c1ccc2c(c1)OCCO2,i,i,i,175,i,i,203,i,116,
Cc1cc(C)cc(N2C(=O)NC(=O)/C(=C\C=C\c3ccco3)C2=O)c1,i,i,i,i,i,i,nt,nt,nt,
Cc1nn(Cc2ccccc2Cl)c(Cl)c1C(=O)OCC(=O)NC(=O)NC1CCCCC1,i,i,i,i,i,i,nt,nt,nt,
Nc1ccccc1C(=O)OCC(=O)N1CCc2ccccc21,i,i,i,154,i,i,168,i,i,
CC(C)CC12CN3CCN(CC(C3)/C1=N/O)C2,i,i,i,i,i,i,nt,nt,nt,
CC(=O)Nc1ccccc1C(=O)OCc1ccc(F)cc1,i,i,i,175,i,i,i,i,i,
COP(=O)(OC)C(NS(=O)(=O)c1ccccc1)C(Cl)(Cl)Cl (stereo not drawn),i,i,i,i,i,i,nt,nt,nt,
N=C1c2ccccc2CN1CC(=O)c1ccccc1,i,7.8,i,182,i,143,154,i,119,

# From PubChem BioAssay
